Reference: ChEMBL document CHEMBL5042498, “Development of 3-(4-Chlorophenyl)-1-(phenethyl)urea Analogues as Allosteric Modulators of the Cannabinoid Type-1 Receptor: RTICBM-189 is Brain Penetrant and Attenuates Reinstatement of Cocaine-Seeking Behavior” (J Med Chem, 2022)

Tests used:
[1] = target: Cannabinoid receptor 2 (Homo sapiens) (UniProt P34972); test: Antagonist activity at human CB2 receptor CP55940-stimulated calcium mobilization incubated for 15 mins FLIPR assay; format: functional; parameters: concentration or dose not given beside the values
Chain of Cannabinoid receptor 2 (Homo sapiens) (P34972 whole entry): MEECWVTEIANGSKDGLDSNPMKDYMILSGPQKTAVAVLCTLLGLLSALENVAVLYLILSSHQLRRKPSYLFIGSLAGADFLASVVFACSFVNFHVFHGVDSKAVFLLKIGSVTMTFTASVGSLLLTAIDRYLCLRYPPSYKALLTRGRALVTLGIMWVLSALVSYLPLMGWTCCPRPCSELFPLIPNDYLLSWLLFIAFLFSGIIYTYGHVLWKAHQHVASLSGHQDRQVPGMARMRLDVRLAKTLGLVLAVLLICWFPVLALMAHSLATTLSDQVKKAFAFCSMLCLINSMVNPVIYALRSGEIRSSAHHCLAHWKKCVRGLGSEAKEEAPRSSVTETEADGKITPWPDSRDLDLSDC
In short: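 CB2 antagonist screen in human CB2 CHO-RD-HGA16 cells loaded with Calcium 5 dye. Cells were pretreated 15 min at 37 °C with the test compound at a single concentration (10 μM), then challenged with CP55,940 at its EC80 during the FLIPR read (90 s, 485/525 nm). Response is expressed as % inhibition of the CP55,940 EC80 signal.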

Cannabinoid receptor 1 [2] = target: T1, Cannabinoid receptor 1 (Homo sapiens, UniProt P21554); test: Allosteric antagonist activity at human CB1 receptor expressed in CHO-RD-HGA16 cells overexpressing Galpha16 assessed as inhibition of CP55940-stimulated calcium mobilization incubated for 15 mins FLIPR assay; format: functional, cell-based
T1 sequence (P21554 whole entry): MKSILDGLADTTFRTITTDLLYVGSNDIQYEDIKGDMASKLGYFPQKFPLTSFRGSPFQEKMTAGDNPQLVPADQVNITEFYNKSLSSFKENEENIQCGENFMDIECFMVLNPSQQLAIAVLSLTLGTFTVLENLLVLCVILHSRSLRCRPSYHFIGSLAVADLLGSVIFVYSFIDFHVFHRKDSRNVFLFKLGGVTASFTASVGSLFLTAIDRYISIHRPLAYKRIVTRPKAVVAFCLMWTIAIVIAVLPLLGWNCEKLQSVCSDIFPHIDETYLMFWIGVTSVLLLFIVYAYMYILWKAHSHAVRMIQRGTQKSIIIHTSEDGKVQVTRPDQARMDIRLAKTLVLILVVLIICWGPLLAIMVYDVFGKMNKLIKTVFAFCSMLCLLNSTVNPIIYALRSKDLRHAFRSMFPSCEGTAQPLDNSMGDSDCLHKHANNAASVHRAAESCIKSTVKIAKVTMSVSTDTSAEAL

[3] = target: Cannabinoid receptor 2 (Homo sapiens) (UniProt P34972); test: Agonist activity at human CB2 receptor CP55940-stimulated calcium mobilization at 10 uM incubated for 15 mins FLIPR assay relative to control; format: functional
In short: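 CB2 agonist screen in CHO-RD-HGA16 cells stably expressing human CB2, loaded with Calcium 5 dye for 45 min at 37 °C. Cells were pretreated 15 min with vehicle, then the test compound was added at a single concentration. Fluorescence was read on FLIPR every 1 s for 90 s (485/525 nm). Response is expressed as % of CP55,940 Emax.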

Cannabinoid receptor 1 [4] = target: T1, Cannabinoid receptor 1; test: Agonist activity at human CB1 receptor CP55940-stimulated calcium mobilization at 10 uM incubated for 15 mins FLIPR assay relative to control; format: functional
Cannabinoid receptor 1 [5] = target: T1, Cannabinoid receptor 1; test: Allosteric antagonist activity against human CB1 receptor expressed in HEK293 cells membrane measured after 60 mins by [35S]GTPgammaS binding assay; format: functional, cell membranes
In short: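 Membranes from HEK293 cells expressing hCB1 are used in assay buffer (50 mM Tris, 3 mM MgCl2, 0.2 mM EGTA, 100 mM NaCl, 1 mg/ml BSA, pH 7.4). They are preincubated 10 min, then incubated 60 min at 30 °C with 30 μM GDP, 0.1 nM [35S]GTPγS, 100 nM CP55,940 and serially diluted compound (0.1% DMSO final). Nonspecific binding is set with 30 μM unlabeled GTPγS. Reactions are filtered. Data are normalized to CP55,940 alone and fitted by 3-parameter regression; mean of ≥3 experiments in duplicate.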

Cannabinoid receptor 1 [6] = target: T1, Cannabinoid receptor 1; test: Antagonist activity at N-terminal tagged human CB1 receptor transfected with HEK293 cells assessed as forskolin-stimulated cAMP level in presence of CP55940 by BRET assay; format: functional, cell-based
In short: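 HEK293 cells stably expressing hCB1 (3HA-tagged at Otago, untagged at RTI) are transiently transfected with the CAMYEL BRET cAMP sensor. Cells are serum-starved 30 min and given 5 μM coelenterazine H final. Compound dilutions are added together with 5 μM forskolin and 1 μM CP55,940. BRET (460/535) is read for about 20 min at 37 °C.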

Cannabinoid receptor 1 [7] = target: Cannabinoid receptor 1 (Mus musculus, UniProt P47746); test: Allosteric antagonist activity against mouse CB1 receptor in cerebellar membranes measured after 60 mins by [35S]GTPgammaS binding assay
Chain of Cannabinoid receptor 1 (Mus musculus, UniProt P47746) (P47746 whole entry): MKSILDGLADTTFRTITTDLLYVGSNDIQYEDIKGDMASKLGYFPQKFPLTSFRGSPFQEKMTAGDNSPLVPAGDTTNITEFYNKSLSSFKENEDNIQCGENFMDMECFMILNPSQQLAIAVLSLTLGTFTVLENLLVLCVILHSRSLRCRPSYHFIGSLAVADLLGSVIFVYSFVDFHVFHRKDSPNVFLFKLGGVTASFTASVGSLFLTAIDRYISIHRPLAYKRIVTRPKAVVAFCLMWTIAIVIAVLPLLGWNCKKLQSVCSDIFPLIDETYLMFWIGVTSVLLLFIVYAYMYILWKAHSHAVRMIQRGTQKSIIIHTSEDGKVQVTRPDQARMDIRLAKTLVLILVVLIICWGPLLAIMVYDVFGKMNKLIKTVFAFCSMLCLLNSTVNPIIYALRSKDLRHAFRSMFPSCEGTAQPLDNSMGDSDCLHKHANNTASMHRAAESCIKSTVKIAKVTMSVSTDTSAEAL

[8] = Metabolic stability in rat liver microsomes assessed as half life in presence of NADPH measured upto 45 mins by LC-MS/MS analysis; format: ADME, Microsome; settings: 0.75 h
In short: (§1)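 Rat liver microsomes (0.5 mg/mL protein) in 100 mM potassium phosphate, pH 7.4, at 37 °C with 1 mM NADPH. Samples were taken at 0, 5, 15, 30 and 45 min, quenched with acetonitrile and analysed by LC/MS/MS. Half-life and clearance were derived from two independent experiments in duplicate.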

[9] = Metabolic stability in rat liver microsomes assessed as clearance in presence of NADPH measured upto 45 mins by LC-MS/MS analysis; format: ADME, Microsome; settings: 0.75 h; in short: as §1

Row | SMILES | Activity [1] | IC50 (Cannabinoid receptor 1 [2]) | Emax [3] | Emax (Cannabinoid receptor 1 [4]) | IC50 (Cannabinoid receptor 1 [5]) | IC50 (Cannabinoid receptor 1 [6]) | IC50 (Cannabinoid receptor 1 [7]) | t1/2 [8] | CLH [9]
1 | O=C(NCCc1ccc(Cl)cc1Cl)Nc1ccc(Cl)cc1 | < 35% | 166 nM | < 20% | < 30% | – | – | – | – | –
2 | O=C(NCCc1ccc(C(F)(F)F)cc1)Nc1ccc(Cl)cc1 | < 35% | 178 nM | < 20% | < 30% | – | – | – | – | –
3 | O=C(NCCc1ccc(-c2ccccc2)cc1)Nc1ccc(Cl)cc1 | < 35% | 871 nM | < 20% | < 30% | – | – | – | – | –
4 | O=C(NCCc1cccc(Br)c1)Nc1ccc(Cl)cc1 | < 35% | 32.4 nM | < 20% | – | 3470 nM | 724 nM | – | – | –
5 | Cc1ccc(CCNC(=O)Nc2ccc(Cl)cc2)cc1C | < 35% | 47.9 nM | < 20% | – | 2570 nM | 1150 nM | – | – | –
6 | O=C(NCCc1ccccc1F)Nc1ccc(Cl)cc1 | < 35% | 170 nM | < 20% | < 30% | – | – | – | – | –
7 | O=C(NCCc1ccc(N2CCCCC2)cc1)Nc1ccc(Cl)cc1 | < 35% | 912 nM | < 20% | – | – | – | – | – | –
8 | COc1cc(CCNC(=O)Nc2ccc(Cl)cc2)cc(OC)c1 | < 35% | 1070 nM | < 20% | < 30% | – | – | – | – | –
9 | O=C(NCCc1cccc(OC(F)(F)F)c1)Nc1ccc(Cl)cc1 | < 35% | 93.3 nM | < 20% | – | 7940 nM | 10700 nM | – | – | –
10 | N#Cc1cccc(CCNC(=O)Nc2ccc(Cl)cc2)c1 | < 35% | 145 nM | < 20% | – | 832 nM | 871 nM | – | – | –
11 | O=C(NCCc1cc(Cl)cc(Cl)c1)Nc1ccc(Cl)cc1 | < 35% | 24 nM | < 20% | – | 1740 nM | 4370 nM | – | – | –
12 | O=C(NCCc1ccc(F)cc1)Nc1ccc(Cl)cc1 | < 35% | 105 nM | < 20% | < 30% | 4370 nM | 1700 nM | 891 nM | – | –
13 | CN(C)c1cccc(CCNC(=O)Nc2ccc(Cl)cc2)c1 | < 35% | 1620 nM | < 20% | < 30% | – | – | – | – | –
14 | O=C(NCCc1cccc(F)c1)Nc1ccc(Cl)cc1 | < 35% | 51.3 nM | < 20% | < 30% | 6760 nM | 1350 nM | – | – | –
15 | COc1ccc(CCNC(=O)Nc2ccc(Cl)cc2)cc1OC | < 35% | 1780 nM | < 20% | < 30% | > 10000 nM | > 10000 nM | – | – | –
16 | CN(C)c1ccc(CCNC(=O)Nc2ccc(Cl)cc2)cc1 | < 35% | 257 nM | < 20% | < 30% | – | – | – | – | –
17 | COc1cccc(CCNC(=O)Nc2ccc(Cl)cc2)c1 | < 35% | 447 nM | < 20% | < 30% | 12300 nM | 7760 nM | – | – | –
18 | O=C(NCCc1ccccc1C(F)(F)F)Nc1ccc(Cl)cc1 | < 35% | 126 nM | < 20% | < 30% | 4270 nM | 3240 nM | – | – | –
19 | O=C(NCCc1ccc([N+](=O)[O-])cc1)Nc1ccc(Cl)cc1 | < 35% | 85.1 nM | < 20% | < 30% | 2950 nM | 1780 nM | – | – | –

Row | SMILES | Activity [1] | IC50 (Cannabinoid receptor 1 [2]) | Emax [3] | Emax (Cannabinoid receptor 1 [4]) | IC50 (Cannabinoid receptor 1 [5]) | IC50 (Cannabinoid receptor 1 [6]) | IC50 (Cannabinoid receptor 1 [7]) | t1/2 [8] | CLH [9]
20 | CS(=O)(=O)c1ccc(CCNC(=O)Nc2ccc(Cl)cc2)cc1 | < 35% | > 10000 nM | < 20% | < 30% | – | – | – | – | –
21 | O=C(NCCc1c(F)cccc1Cl)Nc1ccc(Cl)cc1 | < 35% | 398 nM | < 20% | < 30% | – | – | – | – | –
22 | N#Cc1ccc(CCNC(=O)Nc2ccc(Cl)cc2)cc1 | < 35% | 437 nM | < 20% | < 30% | – | – | – | – | –
23 | CC(C)(C)c1ccc(CCNC(=O)Nc2ccc(Cl)cc2)cc1 | < 35% | 537 nM | < 20% | < 30% | > 10000 nM | > 10000 nM | > 10000 nM | – | –
24 | Cc1ccc(CCNC(=O)Nc2ccc(Cl)cc2)cc1 | < 35% | 135 nM | < 20% | < 30% | 13800 nM | 2040 nM | – | – | –
25 | COc1ccccc1CCNC(=O)Nc1ccc(Cl)cc1 | < 35% | 1580 nM | < 20% | < 30% | – | – | – | – | –
26 | O=C(NCCc1ccccc1)Nc1ccc(Cl)cc1 | < 35% | 186 nM | < 20% | – | 6760 nM | 3470 nM | – | – | –
27 | O=C(NCCc1ccc(Cl)cc1)Nc1ccc(Cl)cc1 | < 35% | 162 nM | < 20% | < 30% | – | – | – | – | –
28 | O=C(NCCc1ccc(Br)cc1)Nc1ccc(Cl)cc1 | < 35% | 148 nM | < 20% | < 30% | – | – | – | – | –
29 | COc1ccc(CCNC(=O)Nc2ccc(Cl)cc2)cc1 | < 35% | 214 nM | < 20% | < 30% | 5620 nM | 4170 nM | 3720 nM | – | –
30 | O=C(NCCc1ccccc1Cl)Nc1ccc(Cl)cc1 | < 35% | 229 nM | < 20% | < 30% | – | – | – | – | –
31 | COc1cc(CCNC(=O)Nc2ccc(Cl)cc2)ccc1O | < 35% | > 10000 nM | < 20% | < 30% | – | – | – | – | –
32 | O=C(NCCc1ccc(O)cc1)Nc1ccc(Cl)cc1 | < 35% | > 10000 nM | < 20% | < 30% | – | – | – | – | –
33 | O=C(NCCc1c(F)cc(F)cc1F)Nc1ccc(Cl)cc1 | < 35% | 79.4 nM | < 20% | < 30% | – | – | – | – | –
34 | Cc1cc(C)cc(CCNC(=O)Nc2ccc(Cl)cc2)c1 | < 35% | 28.8 nM | < 20% | – | 6610 nM | 6610 nM | – | – | –
35 | O=C(NCCc1c(F)c(F)c(F)c(F)c1F)Nc1ccc(Cl)cc1 | < 35% | 32.4 nM | < 20% | < 30% | – | – | – | – | –
36 | Cc1cccc(CCNC(=O)Nc2ccc(Cl)cc2)c1 | < 35% | 41.7 nM | < 20% | < 30% | 3020 nM | 912 nM | – | 13.7 min | 102 µL/min/mg
37 | O=C(NCCc1cccc(C(F)(F)F)c1)Nc1ccc(Cl)cc1 | < 35% | 28.8 nM | < 20% | < 30% | 1290 nM | 676 nM | – | 15.5 min | 90 µL/min/mg
